≈ marks a conversion by molar mass, not a printed value. Calls of active or inactive are those of the source. The calls are words filed in the database; no cut-off is given here.
Columns and labels:
Proteus vulgaris = assay: […] activity against Proteus vulgaris ATCC 3851 at 200 ug/mL; assay type: functional, organism-based
Trichophyton rubrum = assay: Antifungal activity against Trichophyton rubrum IFO 6204 at 200 ug/mL; assay type: functional, organism-based
Klebsiella pneumoniae = assay: Antibacterial activity against Klebsiella pneumoniae ATCC 10031 at 200 ug/mL; assay type: functional, organism-based
[1] = tested on: Trichophyton mentagrophytes; assay: Antifungal activity against Trichophyton mentagrophytes IFO 40996 at 200 ug/mL; assay type: functional, organism-based
[2] = Inhibition of Staphylococcus aureus sortase B
How it was run: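 Recombinant sortase B enzyme; inhibition given as EC50 in µg/mL.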

Staphylococcus aureus = assay: Antibacterial activity against Staphylococcus aureus ATCC 6538 at 200 ug/mL; assay type: functional, organism-based
Salmonella typhimurium = assay: Antibacterial activity against Salmonella Typhimurium ATCC 14028 at 200 ug/mL; assay type: functional, organism-based; conditions: Salmonella enterica subsp. enterica serovar Typhimurium
Escherichia coli = assay: Antibacterial activity against Escherichia coli ATCC 11775 at 200 ug/mL; assay type: functional, organism-based
Bacillus subtilis = assay: Antibacterial activity against Bacillus subtilis ATCC 6633 at 200 ug/mL; assay type: functional, organism-based
Candida albicans = assay: Antifungal activity against Candida albicans ATCC 10231 at 200 ug/mL; assay type: functional, organism-based
Micrococcus luteus = assay: Antibacterial activity against Micrococcus luteus ATCC 10240 at 200 ug/mL; assay type: functional, organism-based

| EC50 [2] | SMILES | Activity (Proteus vulgaris) | Activity (Trichophyton rubrum) | Activity (Klebsiella pneumoniae) | Activity [1] | Activity (Staphylococcus aureus) | Activity (Salmonella typhimurium) | Activity (Escherichia coli) | Activity (Bacillus subtilis) | Activity (Candida albicans) | Activity (Micrococcus luteus) |
| --- | --- | --- | --- | --- | --- | --- | --- | --- | --- | --- | --- |
| 126.4 µg/mL (≈ 215 µM) | O=C1CCC(=O)N(O)CCCCCNC(=O)CCC(=O)N(O)CCCCNC(=O)CCC(=O)N(O)CCCCCN1 [DESMETHYLENYLNOCARDAMINE] | inactive | inactive | inactive | inactive | inactive | inactive | inactive | inactive | inactive | inactive |
| > 200 µg/mL | O=C1CCC(=O)N(O)CCCCCNC(=O)CCC(=O)N(O)CCCCCNC(=O)CCC(=O)N(O)CCCCCN1 [NOCARDAMINE] | inactive | inactive | inactive | inactive | inactive | inactive | inactive | inactive | inactive | inactive |
| 88.3 µg/mL (≈ 151 µM) | O=C1CCC(=O)NCCCCCN(O)C(=O)CCC(=O)NCCCCCN(O)C(=O)CCC(=O)NCCCCCN1 [DEHYDROXYNOCARDAMINE] | inactive | inactive | inactive | inactive | inactive | inactive | inactive | inactive | inactive | inactive |

Reference: ChEMBL document CHEMBL1158747, “Cyclic peptides of the nocardamine class from a marine-derived bacterium of the genus Streptomyces” (J Nat Prod, 2005)
